{"data": "Experimental data from different studies", "target": "Myotonin-protein kinase (DMPK, Homo sapiens, UniProt Q09013)", "One construct used (Q09013 1-629)": "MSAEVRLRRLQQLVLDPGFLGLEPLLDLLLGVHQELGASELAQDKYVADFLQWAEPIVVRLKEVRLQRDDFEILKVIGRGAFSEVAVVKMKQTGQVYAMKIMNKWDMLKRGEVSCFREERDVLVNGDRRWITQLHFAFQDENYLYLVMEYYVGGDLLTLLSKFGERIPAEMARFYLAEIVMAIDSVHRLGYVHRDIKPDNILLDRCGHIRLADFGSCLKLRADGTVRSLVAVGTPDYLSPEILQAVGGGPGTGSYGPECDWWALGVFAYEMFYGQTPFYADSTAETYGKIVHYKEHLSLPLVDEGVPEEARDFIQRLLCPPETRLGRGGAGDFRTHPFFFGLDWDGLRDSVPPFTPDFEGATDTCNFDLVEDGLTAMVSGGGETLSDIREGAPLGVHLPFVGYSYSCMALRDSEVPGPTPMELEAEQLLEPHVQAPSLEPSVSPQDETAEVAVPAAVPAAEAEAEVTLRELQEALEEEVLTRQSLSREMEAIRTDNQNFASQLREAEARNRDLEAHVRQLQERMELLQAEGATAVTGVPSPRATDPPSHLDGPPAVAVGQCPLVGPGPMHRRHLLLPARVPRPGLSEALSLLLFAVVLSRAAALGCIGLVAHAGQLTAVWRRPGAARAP", "note": "Protocols differ between the studies behind these lines."}
{"Structure (SMILES)": "COc1ccnn2ncc(-c3ccnc(N(C)C)n3)c12", "test": "binding", "conditions": "1 µM", "remaining binding [%]": 100}
{"Structure (SMILES)": "COc1cnc(Nc2cccc(S(N)(=O)=O)c2)nc1N1CCN(c2ccccc2)C(=O)C1", "test": "binding, competition with immobilised ligand", "conditions": "1 µM", "remaining binding [%]": 100}
{"Structure (SMILES)": "CN(C)c1ncc(F)c(-c2cnn3ncccc23)n1", "test": "binding", "conditions": "1 µM", "remaining binding [%]": 100}
{"Structure (SMILES)": "Cn1nc(C(=O)NCc2ccc(C(=O)O)cc2)cc1-c1ccc2[nH]ccc2c1", "test": "cell-free assay, competition with immobilised ligand", "conditions": "0.1 µM", "remaining binding [%]": 76}
{"Structure (SMILES)": "CN(CCCC(F)(F)F)c1nccc(-c2cnn3ncccc23)n1", "test": "binding", "conditions": "1 µM", "remaining binding [%]": 80}
{"Structure (SMILES)": "O=C1CCc2cc(Nc3cc(OC4CCOCC4)c([N+](=O)[O-])cc3Cl)ccc2N1", "test": "cell-free assay, competition with immobilised ligand", "conditions": "1 µM", "remaining binding [%]": 96}
{"Structure (SMILES)": "COc1ncc2cc3ccccc3nc2c1C#N", "test": "cell-free assay, competition with immobilised ligand", "conditions": "5 µM", "remaining binding [%]": 100}
{"Structure (SMILES)": "CO[C@@H](C)c1c(Nc2ccc([C@@H](N(C)C(=O)C3CCS(=O)(=O)CC3)C(F)(F)F)cc2)cnc2cc(Cl)nn12", "test": "cell-free assay, competition with immobilised ligand", "conditions": "1 µM", "remaining binding [%]": 91}
{"Structure (SMILES)": "CC1CCCN1c1nccc(-c2cnn3ncccc23)n1 (stereo not shown)", "test": "binding", "conditions": "1 µM", "remaining binding [%]": 94}
{"Structure (SMILES)": "CCN1CCN(Cc2ccc(C(=O)Nc3ccc(C)c(Oc4ccc5c(c4)CC(=O)N5)c3)cc2C(F)(F)F)CC1", "test": "binding, competition with immobilised ligand", "conditions": "1 µM", "remaining binding [%]": 88}
{"Structure (SMILES)": "O=C(c1ccc(Nc2nccc(-c3cc4ccccc4s3)n2)cc1)N1CCC(N2CCCC2)CC1", "test": "binding, competition with immobilised ligand", "conditions": "1 µM", "remaining binding [%]": 100}
{"Structure (SMILES)": "C[C@@H](c1ccc(-n2cnc3c(N)ncnc32)cc1)N1CCc2nn(C)c(Cc3ccccc3)c2C1=O", "test": "binding, competition with immobilised ligand", "conditions": "0.1 µM", "remaining binding [%]": 86}
{"Structure (SMILES)": "O=C(NCCCC1CCCCC1)c1ccc(CNC(=O)c2cnn(-c3ccccc3)c2C(F)(F)F)cc1", "test": "cell-free assay, competition with immobilised ligand", "conditions": "0.1 µM", "remaining binding [%]": 83}
{"Structure (SMILES)": "N[C@@H]1CCN(c2nccc(-c3cnn4ncccc34)n2)C1", "test": "binding", "conditions": "1 µM", "remaining binding [%]": 94}
{"Structure (SMILES)": "O=c1nc(-c2ccccn2)sc2ccccc12", "test": "binding, competition with immobilised ligand", "conditions": "1 µM", "remaining binding [%]": 100}
{"Structure (SMILES)": "C[C@@H]1CCN(c2nccc(-c3cnn4ncccc34)n2)C1", "test": "binding", "conditions": "1 µM", "remaining binding [%]": 90}
{"Structure (SMILES)": "C[C@H](c1cccc(C#N)c1)n1cc(Cl)cc(C(N)=O)c1=N", "test": "cell-free assay, competition with immobilised ligand", "conditions": "1 µM", "remaining binding [%]": 100}
{"Structure (SMILES)": "Cc1cnc(Nc2ccc(C(=O)N3CCC(N4CCCC4)CC3)cc2)nc1-c1cc2ccccc2s1", "test": "binding, competition with immobilised ligand", "conditions": "1 µM", "remaining binding [%]": 100}
{"Structure (SMILES)": "O=C(Nc1c[nH]nc1C(=O)NC1CCNCC1)c1cc(F)cc(F)c1", "test": "binding, competition with immobilised ligand", "conditions": "1 µM", "remaining binding [%]": 100}
{"Structure (SMILES)": "O=C(NCCCN1CCOCC1)c1ccc(Nc2nccc(-c3cc4ccccc4s3)n2)cc1", "test": "binding, competition with immobilised ligand", "conditions": "1 µM", "remaining binding [%]": 100}
{"Structure (SMILES)": "CN(C)c1nccc(-c2cnn3ncccc23)n1", "test": "binding", "conditions": "1 µM", "remaining binding [%]": 100}
{"Structure (SMILES)": "CCC(=O)N[C@H]1CC[C@@H](C(=O)N(C)c2ccc(-c3nc4ccccc4o3)cc2)C1", "test": "cell-free assay, competition with immobilised ligand", "conditions": "1 µM", "remaining binding [%]": 100}
